Here are results for 5 compounds from publication PMC3880631 (Journal of medicinal chemistry, 2013).

The subject of data set [1] is selectively-mutated p51 thumb α-helix I variants (Lys275 – Arg286) of HIV-1 RT. It counts as biochemical. To be noted: Supplementary Table S1. The procedure, abridged:
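Reconstituted p66/p51 RT with p51 thumb mutations (150 - 800 ng), pre-mixed with test compound in DMSO; 18-nt 3′-fluorescein RNA/5′-dabsyl DNA hybrid (250 nM final) added to start. […] Triplicates.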

The test system of a further data set is HIV-1RF isolate. Put plainly: in vitro. The data set is classed as cell-based.
In data set [2] the target is HIV-1 RT DNA-dependent DNA polymerase activity (Human immunodeficiency virus type 1 group M subtype B, UniProt P03366). Put plainly: DNA-dependent DNA polymerase assay. The data set is classed as biochemical. Particulars: read-out: inhibition of DNA-dependent DNA polymerase activity.

Usually inhibition stands for the relative decrease from the control value, in per cent.

For the compound `Cc1sc2nc(-c3ccc(O)c(O)c3)[nH]c(=O)c2c1C` [Compound 9], the “sensitivity of the entire panel of p51 thumb α-helix I variants” value in data set [1] was “uniformly sensitive”.
On to `CCCc1c(C)sc2nc(-c3ccc(O)c(O)c3)[nH]c(=O)c12` [Compound 24], for which, in the data set with HIV-1RF isolate (human, sr, selectivity ratio, i.e., CC50/EC50, CC50/EC50), the selectivity ratio is roughly 6.
For the compound `CCCCc1c(C)sc2nc(-c3ccc(O)c(O)c3)[nH]c(=O)c12` [Compound 25], the inhibition at 50 µM in data set [2] is greater than 60%.
Consider `O=c1[nH]c(-c2ccc(O)c(O)c2)nc2sc3c(c12)CCCC3` [Compound 28], for which the inhibition at 50 µM in data set [2] was greater than 60%. Further, in the data set on HIV-1RF isolate (HIV-1RF in CEM-SS cells), the “protection from HIV infection” value was “failed to elicit protection from HIV infection”.
In the case of `O=c1[nH]c(-c2ccc(O)c(O)c2)nc2sc3c(c12)CCCCCC3` [Compound 30], the inhibition at 50 µM in data set [2] was greater than 60%.
